Screening results (PubChem BioAssay)
ABHD4 inh: inhibits mouse alpha/beta hydrolase domain 4 | 370,000 compounds, 0.54% hits | inhibition, % at 8.92 µM | purified mABHD4, FP-Rh probe fluorescence polarization | Q8VD66;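 active = inhibition exceeding the mean over every tested compound plus 3 SD, cut at about 30% in these data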;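 note: 0% = plate median of compound wells and 100% = S159A mutant with DMSO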
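Doses – 8.92 µM, single dose · Material – wild-type mouse ABHD4 protein · Replication – single well per compound (singlicate) · Measure – percent inhibition of probe binding, normalized to plate controls · Schedule – 45 min compound pre-incubation plus 60 min probe step, 25 °C · Detection – fluorescence polarization with parallel and perpendicular emission, 525/598 nm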
SIAE primary: blocks human sialic acid acetylesterase. inhibition, % at 9.66 µM. AID 1053197. SIAE FP-Rh probe binding, fluorescence polarization. 370,000 compounds, 0.69% hits. Q9HAT2;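 active = inhibition above a cutoff: mean of compounds within the control limits plus 3 SD of those, cut at about 17% in these data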;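 note: 0% = plate median of compound wells and 100% = probe without SIAE protein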
TCR CD3 inh: inhibitors of human TCR-CD3 interaction. inhibition, % at 9.4 µM. AID 651800. TAMRA-labeled TCR probe fluorescence, biochemical. 360,000 compounds, 0.37% hits; in the data active = inhibition above about 19%;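 note: recombinant mutant TCR 2C K166C tagged with TAMRA read by polarization; 0% = receptor in buffer alone and 100% = receptor with positive control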
HTRA1 inhibitor: blocks human HTRA1 serine peptidase; Q92743; 340,000 compounds, 0.5% hits; inhibition, % at 5.96 µM; recombinant HTRA1, FP-rhodamine activity-based probe, fluorescence polarization; in the data active = inhibition above about 36%;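 note: 0% = enzyme with DMSO and 100% = wells lacking enzyme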
Target sequence (Q92743 whole entry, looked up): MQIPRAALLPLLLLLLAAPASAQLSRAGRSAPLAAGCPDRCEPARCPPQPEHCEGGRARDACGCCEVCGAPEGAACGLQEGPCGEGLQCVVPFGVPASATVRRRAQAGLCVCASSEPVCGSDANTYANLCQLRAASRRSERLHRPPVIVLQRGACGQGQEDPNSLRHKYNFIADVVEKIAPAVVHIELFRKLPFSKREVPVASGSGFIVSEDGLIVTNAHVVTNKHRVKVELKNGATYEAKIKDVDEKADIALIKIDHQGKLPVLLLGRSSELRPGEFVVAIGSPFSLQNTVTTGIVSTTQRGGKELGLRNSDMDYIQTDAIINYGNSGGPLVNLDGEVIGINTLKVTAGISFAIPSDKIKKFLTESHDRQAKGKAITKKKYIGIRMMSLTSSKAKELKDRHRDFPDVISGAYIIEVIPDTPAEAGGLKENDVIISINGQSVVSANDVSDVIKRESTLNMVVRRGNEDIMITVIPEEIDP
PRMT1 inh: blocks human protein arginine methyltransferase 1. Q99873. recombinant PRMT1, activity-based probe fluorescence polarization. inhibition, % at 2.79 µM. 370,000 compounds, 1.3% hits. AID 652257;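 active = inhibition above about 21% made by adding two undisclosed values, limit read from the data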
ABHD4 confirm: ABHD4 (mouse) inhibition, FP confirmation; purified mABHD4, FP-Rh probe fluorescence polarization; 1,800 compounds, 55% hits; shares compounds with ABHD4 inh; inhibition, % at 8.92 µM;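 active = mean inhibition across replicates above the hit cutoff set in the primary screen, cut at about 30% in these data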;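 note: 0% = wild-type ABHD4 with DMSO and 100% = catalytically dead S159A mutant with DMSO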
Starred values were filed as active, the others as inactive; · = not tested or not shown; + = active, no number. Rows were chosen to be rich in hits. Some 2.5% of all compounds tested hit in one or more screens of this group.

SMILES | ABHD4 inh | SIAE primary | TCR CD3 inh | HTRA1 inhibitor | PRMT1 inh | ABHD4 confirm
COc1ccc(-c2nc(N/N=C(\C)c3ccc(O)cc3)c3ccccc3n2)cc1 | 32* | 0 | -8 | -21 | 7 | 0
C#CCNC(=O)c1cc2cccnc2nc1N | 0 | -1 | 4 | · | 3 | ·
COc1cccc(/C=N/Nc2snc(SC)c2C#N)c1O | 33* | -24 | 5 | 6 | 0 | 23
Cc1ccc(-c2cc(C(=O)NN=Cc3ccc(-c4ccccc4)cc3)[nH]n2)cc1 | 2 | 2 | · | · | -5 | ·
C/C(=N\Nc1nc2ccccc2[nH]1)c1ccc(Cl)s1 | 31* | 11 | 2 | 11 | -1 | 23
Cc1ccc(N2C(=O)C3C4C=CC(C4)C3C2=O)cc1 (stereo unspecified) | -1 | 0 | 4 | -5 | -2 | ·
COC(=O)c1ccc(Cl)c(NC(=O)CSc2nnc(-c3ccncc3)o2)c1 | 6 | -4 | 4 | 2 | -2 | ·
COc1cc(C2NCC(c3ccc(Cl)cc3Cl)c3c2[nH]c2ccccc32)cc(OC)c1OC (stereo unspecified) | 44* | 0 | -5 | -33 | -3 | 59*
O=C(C1=NN[C@@H]2C(=O)N(c3ccccc3C(F)(F)F)C(=O)[C@H]12)c1cnccn1 | 8 | 1 | -5 | 1 | 1 | ·
Cc1ccccc1/C=N/n1c(-c2cc(-c3ccccc3)n[nH]2)n[nH]c1=S | 3 | 1 | -2 | -8 | 16 | ·
CCOC(=O)/C(C#N)=C/c1cc2cc(C)c(C)cc2nc1Cl | 3 | 1 | 1 | -8 | 0 | ·
CC(=O)N1c2ccccc2Oc2cc3ccccc3cc21 | 2 | 3 | 1 | -20 | -1 | ·
COc1cc(OC)cc(-c2nc(-c3ccccc3OC)no2)c1 | 2 | 2 | -4 | 0 | 0 | ·
Clc1ccc(-c2nnnn2-c2ccc(Cl)cc2)cc1 | -5 | -2 | -6 | · | -1 | ·
COCCOC1CCN(C(=O)C2CCC(=O)N(CCc3ccccc3)C2)CC1 (stereo unspecified) | 5 | 2 | 1 | 2 | -2 | ·
COc1ccc(CN2C3=NC(c4ccccc4)CC(=O)N3/C(=C\c3ccccc3)C2c2ccccc2)c(OC)c1 (stereo unspecified) | -6 | -1 | · | · | 3 | ·
CCn1cnc2cc(NCc3cccc(OC)c3O)ccc21 | + | 0 | 5 | 13 | 3 | 6
COc1ccc(NS(=O)(=O)c2cccc(C(=O)N/N=C/c3cn(-c4ccccc4)nc3-c3ccccc3)c2)cc1 | -1 | -12 | 0 | -5 | 1 | ·
CCC(CO)Oc1cc(NCc2ccc(C(C)(C)C)cc2)c2ncn(C(C)C)c2c1 (stereo unspecified) | 30* | 4 | 10 | 14 | 1 | 34*
COc1ccc2nc(N3C(=O)C(O)=C(C(=O)c4ccco4)C3c3ccccc3OC)sc2c1 (stereo unspecified) | -17 | -6 | 4 | -10 | 0 | ·
COc1ccc(-c2nnc(CSc3nc4ccccc4c(=O)n3CC(C)C)o2)cc1OC | 31* | -11 | 1 | -28 | 3 | 28
O=C(Nc1ccnn1C1CCN(C(=O)CCc2ccc(F)cc2)CC1)C1CCOC1 (stereo unspecified) | -5 | -6 | 2 | 4 | -2 | ·
Cc1ccc(S(=O)(=O)Nc2nc3ccc(N)cc3s2)cc1 | 49* | 5 | 0 | 14 | 7 | 26
CCCCCCNC(=O)C1CSCCS(=O)(=O)N1Cc1ccc(F)cc1 (stereo unspecified) | 2 | 2 | · | · | -3 | ·
COc1ccc(NC(=O)Nc2cc(C)cc(C)c2)cn1 | -3 | -2 | 0 | 0 | 12 | ·
SMILES | ABHD4 inh | SIAE primary | TCR CD3 inh | HTRA1 inhibitor | PRMT1 inh | ABHD4 confirm
CCOC(=O)c1cc(N2CCCCC2)nc2ccccc12 | -4 | 0 | 7 | -9 | -5 | ·
CN(C)c1ccc(O)c2c1CC1CC3[C@@H](N(C)C)C(=O)C(C(N)=O)C(=O)[C@]3(O)C(=O)C1C2=O (stereo partly specified) | 61* | 10 | 5 | 28 | 11 | -4
O=S(=O)(Nc1cccc2c1ccc1cccn12)c1cccs1 | 34* | 10 | 1 | 14 | 16 | 8
O=C(NNC(=O)c1nc2ccccc2[nH]1)OCc1ccccc1 | 36* | 5 | 0 | 3 | -2 | 13
CC1=C(C(=O)NCc2ccco2)C2(CCC(C)CC2)OC1=O (stereo unspecified) | 31* | 0 | -9 | -6 | 5 | -5
C=CCN(c1ccccc1C(=O)O)S(=O)(=O)c1ccc(NC(=O)OC)cc1 | 35* | 0 | -4 | 3 | 0 | -6
CNC[C@@H](CC1CCCCC1)NC[C@H](CC(C)C)NCCc1cccc(C(F)(F)F)c1 | 31* | -3 | -5 | 5 | 2 | 52*
CCOc1ccc(C(=O)Nc2nc3ccccc3[nH]2)cc1OCC | 35* | -1 | -4 | -3 | 0 | 40*
COC(=O)/C(=C\C(=O)c1ccccc1)Nc1cccc(C(F)(F)F)c1 | 7 | 4 | 0 | 10 | 1 | ·
CCNc1nc(NC(C)C)nc(Oc2ccc(=O)n(C)n2)n1 | 3 | 6 | 3 | 9 | -3 | ·
Cc1cccc(Nc2ccc(C(=O)O)cc2[N+](=O)[O-])c1C | 37* | -1 | -4 | 6 | 6 | 30*
CCOc1ccc(N(Cc2cc3cc(C)ccc3[nH]c2=O)S(=O)(=O)c2ccccc2)cc1 | 5 | 0 | 6 | -5 | 1 | ·
CCC(C)C(=O)Nc1nc(C)c(-c2csc(Nc3cc(OC)ccc3OC)n2)s1 (stereo unspecified) | 38* | 13 | -1 | 15 | 3 | 62*
COc1ccc(OCC(=O)Nc2nc3ccccc3[nH]2)cc1 | 39* | -12 | 3 | -4 | -3 | 39*
CCc1ccc(/C=C/C(=O)C2C(=O)c3ccccc3C2=O)cc1 | -29 | -13 | 6 | -11 | 0 | ·
CCCCn1cnc2cc(NCc3cccc(OC)c3O)ccc21 | 14 | 1 | 2 | 12 | -1 | ·
C/C(=N\Nc1nc2ccccc2[nH]1)c1ccc(N2CCOCC2)cc1 | 33* | 4 | -1 | 12 | 0 | 30*
CC(=O)N1CCC(=NNc2nc3ccccc3[nH]2)CC1 | 30* | 9 | -3 | · | 2 | 7
O=S(NCc1ccco1)C12CC3CC(CC(C3)C1)C2 (stereo unspecified) | -3 | -1 | 1 | 0 | 10 | ·
COc1ccccc1Cc1c(C(C)(C)C)nc2c(C)cc(Br)cn12 | 7 | -1 | -3 | · | 13 | ·
Nc1ccc2c(c1)-c1ccccc1S(=O)(=O)N2 | 50* | 14 | 0 | 30 | 22* | 31*
Cc1sc(NC(=S)NC(=O)c2ccccc2)c(C#N)c1C | -3 | 1 | -7 | -9 | 18 | ·
COc1cc(/C=N/NC(=O)NC23CC4CC(CC(C4)C2)C3)ccc1O | 6 | 1 | -2 | -3 | -3 | ·
Cc1ccc(/C=C2/Sc3ccccc3N(CC(=O)NCC3CCCO3)C2=O)cc1 (stereo unspecified) | · | · | · | -15 | · | ·
